This is an account of results in PubChem BioAssay AID688 (PCMD, 2007).

Molecules are shown by their SMILES. About 250 (0.93%) of roughly 27,000 compounds were called active. The sample holds actives, similar compounds and a random draw of the others, so the mix is not that of the screen.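 The calls were made as follows: active = mutant luminescence inhibited past about 50% while wild type luminescence and mutant growth stay under set limits (limit read from the data); inconclusive = mutant versus wild type luminescence inhibition gap past a set limit; inactive = the rest.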

The nature of this assay: mutant yeast GCN4 reporter luminescence inhibitors – S. cerevisiae, eIF2B-epsilon R284H, Beta-Glo luminescence, primary screen (AID 688). The note with it: GCN4-lacZ luminescence; growth inhibition: measured here: mutant yeast growth, toxicity, concentration not given here; inhibition: stronger effect = higher value, screened at 25 µM (by protocol). Summed up: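 material = yeast eIF2B-epsilon R284H mutant carrying GCN4–beta-galactosidase fusion | schedule = 16 h growth with compound at 30 °C, 90 min Beta-Glo step | measured by = luminescence and A595 | compound dosing = one concentration, 25 µM, 0.25% DMSO | read-out basis = % inhibition of reporter signal and growth versus controls | buffer or medium = YPD medium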
Take `CCOc1ccc(NC(=O)CN2CCN(CC(=O)Nc3ccc(OC)cc3)CC2)cc1`: the growth inhibition was 9.09% and the inhibition is -13.6% (inactive).

For `C/C=C/C(=O)OCC(=O)Nc1ccc(F)cc1Cl`, the growth inhibition came out at -4.76% and the inhibition was 19.8% (inactive).

For the compound `CCc1nnc(NC(=O)CSc2nc3ccccc3c(=O)n2CCCOC)s1`, the growth inhibition is -4.35% and the inhibition is -1.74% (inactive).

Turning to `O=C(CN1C(=O)CC(c2ccccc2)=Nc2ccccc21)NC1CCCCC1`, the growth inhibition is -28.6% and the inhibition was 18.7% (inactive).

In the case of `C/C=C/C(=O)Nc1nnc(C(C)C)s1`, the inhibition is 1.35% (inactive).

Take `CCc1c(-c2ccccc2)nc(N)c(C#N)c1-c1cccs1`: the growth inhibition was determined as -19.1% and the inhibition is 15.9% (inactive).

Turning to `COc1ccc(Cl)cc1C(=O)Nc1ccc(N(C)C(C)=O)cc1`, the growth inhibition came to 27.8% and the inhibition is 21.8% (inactive).

Regarding `O=c1c2ccccc2oc2nc3n(c(=O)c12)CCCS3`, the growth inhibition is 4% and the inhibition was 24.9% (inactive).

In the case of `CCOC(=O)CSc1nnc(CNc2ccc(F)cc2)o1`, the growth inhibition was 3.45% and the inhibition was 19.4% (inactive).

For `Cc1cc2nnc(SCC(=O)N3CCN(c4ccccc4)CC3)n2c(N)n1`, the growth inhibition was determined as -13.6% and the inhibition is 24.8% (inactive).

With `O=c1[nH]c2c(c(=O)n1Cc1ccccc1)CCC2`, the growth inhibition turned out to be 10.8% and the inhibition is 17.1% (inactive).

`COCc1nnc(NC(=O)CS(=O)(=O)Cc2ccccc2)s1`: the growth inhibition was found to be -13.8% and the inhibition was 8.87% (inactive).

On to `CCOC(=O)c1ccccc1NS(=O)(=O)c1ccc(OC)cc1`, for which the growth inhibition is 10.5% and the inhibition is -13% (inactive).

Turning to `O=c1/c(=C/c2ccc(CNS(=O)(=O)c3ccccc3)o2)sc2n1CCN=2`, the growth inhibition worked out at -8.62% and the inhibition was 62.4% (active).

As for `COc1cc(OC)nc(NC(=O)CCl)n1`, the growth inhibition is -16.7% and the inhibition was 3.82% (inactive).

Turning to `Cc1nc2c(c(=O)n1Cc1ccco1)c1nc3ccccc3nc1n2Cc1ccccc1`, the inhibition was 16.6% (inactive).

For the compound `Cc1cccc(NC(=O)C2CC(=O)OC23CCCC3)c1` (configuration not stated), the growth inhibition came out at 11.5% and the inhibition is -11.9% (inactive).

For `Nn1c(Cc2cccc3ccccc23)nnc1SCC(=O)N1CC(=O)Nc2ccccc21`, the growth inhibition was determined as 7.35% and the inhibition is 9.26% (inactive).

As to `CC/C(=N\O)C(C)(C)/[N+]([O-])=C/c1ccc(Br)cc1`, the growth inhibition was 5.26% and the inhibition is 9.15% (inactive).

Consider `COC(=O)c1ccc(Sc2ccc(F)cc2)c(N)c1`, for which the growth inhibition was 27% and the inhibition is 23.2% (inactive).

Take `CCCCNS(=O)(=O)c1ccc(S(=O)(=O)n2cnc3ccccc32)cc1`: the growth inhibition was found to be -31.6% and the inhibition was -22.7% (inactive).

`c1csc(-c2nc(-c3ccncc3)no2)c1`: the growth inhibition is 6.45% and the inhibition was 2.34% (inactive).

Take `Cc1c(Nc2nc3ccccc3nc2NS(=O)(=O)c2cccs2)c(=O)n(-c2ccccc2)n1C`: the growth inhibition turned out to be 5% and the inhibition was -33.1% (inactive).

Regarding `CCC(=O)c1ccc(OCC(O)CN2CC(C)OC(C)C2)cc1` (configuration not stated), the growth inhibition stood at 4.55% and the inhibition was -8.08% (inactive).

On to `CCOn1c(SC(C)C)nc2ccccc2c1=O`, for which the inhibition was 10.3% (inactive).

Regarding `O=C(c1cccc2ccccc12)N1CCN(c2ccccc2F)CC1`, the growth inhibition was 10.7% and the inhibition is 8.17% (inactive).

Turning to `CCCOc1cc(C)c(S(=O)(=O)n2nnc3ccccc32)cc1C`, the growth inhibition is 12.9% and the inhibition is 11.9% (inactive).

`COCc1[nH][nH]c(=O)c1C=Nc1ccc(F)cc1F`: the growth inhibition came out at 18.9% and the inhibition is 24.1% (inactive).

`Cc1cccc(NC(=O)/C(=C\c2ccco2)NC(=O)c2ccccc2)c1`: the growth inhibition is 10.8% and the inhibition was 15.4% (inactive).

On to `CC(CO)N1CCS(=O)(=O)CC1` (configuration not stated), for which the growth inhibition came to 15% and the inhibition was 18.1% (inactive).

As to `O=C1CCCc2nn(-c3ccccc3)nc21`, the growth inhibition is 7.14% and the inhibition was 6.25% (inactive).

Take `Cc1nnc(SCC(=O)N2CCN(c3ccccc3)CC2)n1-c1ccccc1`: the growth inhibition is -9.52% and the inhibition is 1.9% (inactive).

For `O=C(CS(=O)(=O)Cc1ccccc1)Nc1cccnc1`, the inhibition was 11.1% (inactive).

As to `Cc1ccc(S(=O)(=O)c2nc(NCCCn3ccnc3)sc2Cl)cc1`, the growth inhibition came to 15.9% and the inhibition was 26% (inactive).

As to `CCOC(=O)CSc1nccc(N(C)C)c1C#N`, the growth inhibition stood at 12% and the inhibition is 24.8% (inactive).

For `CC(=O)NC1(c2cccc(F)c2)CCN(CC(=O)NC(C)C)CC1`, the growth inhibition came to 4.55% and the inhibition was 8.86% (inactive).

Regarding `O=C(NC1(C(F)(F)F)NC(=O)N(Cc2cccnc2)C1=O)c1ccccc1Cl` (configuration not stated), the growth inhibition turned out to be -9.52% and the inhibition was 12.7% (inactive).

Consider `Cc1ccc(-c2nnn(CC(=O)N(CCO)C(C(=O)NC(C)(C)C)c3ccncc3)n2)cc1` (configuration not stated), for which the growth inhibition was 14.8% and the inhibition was 23.7% (inactive).

For `COC(=O)C1=C(C(=O)OC)C2(OC1c1ccc(Br)cc1)C(=O)c1ccccc1C2=O` (configuration not stated), the growth inhibition was found to be -26.3% and the inhibition is -2.75% (inactive).

For `CCOc1ccc(S(=O)(=O)NCC2CCCO2)cc1` (configuration not stated), the growth inhibition is 5.88% and the inhibition was 10.3% (inactive).

Regarding `COc1ccccc1-n1nnnc1S(=O)(=O)Cc1ccc(Cl)cc1`, the growth inhibition was -20.6% and the inhibition was 24.8% (inactive).

Regarding `COc1ccc(-n2nnnc2SCC(=O)Nc2ccccc2)cc1`, the growth inhibition is -13.6% and the inhibition is 0.65% (inactive).

For `O=C(O)CCSc1nnc(-c2ccccc2)n1-c1ccccc1`, the growth inhibition was -9.09% and the inhibition was 19.8% (inactive).

For the compound `CCC(C)NC(=O)CCCc1ccccc1` (configuration not stated), the growth inhibition was -2.38% and the inhibition is 7.79% (inactive).

Take `O=C(O)c1cc(S(=O)(=O)N2CCCCCC2)c(Cl)cc1Cl`: the inhibition was 8.58% (inactive).

On to `Oc1ccc2ccc3cccc[n+]3c2c1`, for which the growth inhibition was -4.35% and the inhibition is 53.1% (active).

Consider `CS(=O)(=O)c1ccc2nc(NC(=O)C3C4C=CC(C4)C3C(=O)O)sc2c1` (configuration not stated), for which the growth inhibition is -6.9% and the inhibition was 55.1% (active).

For `CCCCNC(=O)CCNC(=O)c1ccc(C(C)(C)C)cc1`, the growth inhibition was 22.6% and the inhibition was 20.7% (inactive).

With `CCOc1ccccc1NC(=O)C1CCCN(C(=O)Nc2ccccc2)C1` (configuration not stated), the growth inhibition is -12.5% and the inhibition is 25.3% (inactive).

On to `C[C@H](NC(=O)OC(C)(C)C)c1nnc(SCC(=O)Nc2ccc(Br)cc2)o1`, for which the growth inhibition was -11.1% and the inhibition is 14.5% (inactive).

In the case of `O=c1[nH][nH]c(C(F)(F)F)c1C=NCc1ccccc1Cl`, the growth inhibition is 12.5% and the inhibition is 12% (inactive).

For the compound `COCCNS(=O)(=O)c1cc(Br)ccc1OC`, the growth inhibition is 9.09% and the inhibition was 18.4% (inactive).

Turning to `O=C(c1cc2sccc2n1Cc1ccc(F)cc1)N1CCc2ccccc21`, the growth inhibition is 13.5% and the inhibition was 26.8% (inactive).

With `Cc1cccc(N2C(=O)c3cccnc3C2=O)c1`, the growth inhibition was -42.9% and the inhibition is 27.9% (inactive).

In the case of `CC(C)C(NC(=O)c1ccc(Cl)cc1)C(=O)O` (configuration not stated), the growth inhibition amounted to 16.2% and the inhibition was 27.4% (inactive).

Regarding `O=C(Nc1ccc(Br)cc1)c1cccc(NC(=O)C2C3CC4OC(=O)C2C4C3)c1` (configuration not stated), the growth inhibition is 3.13% and the inhibition was 27.9% (inactive).

Regarding `Cc1noc(NS(=O)(=O)c2ccc(NC(=O)C34CCC(CC3)C4)cc2)c1C`, the growth inhibition is 2.7% and the inhibition is -23.3% (inactive).

As for `Cc1nc2cc(NC(=O)NCc3ccccc3)ccc2o1`, the growth inhibition turned out to be -9.52% and the inhibition is -14.4% (inactive).

For the compound `CCCc1nc2c3cnn(-c4cccc(Cl)c4)c3ncn2n1`, the inhibition was 17.9% (inactive).

On to `Cc1ccc(S(=O)(=O)c2c(COC(=O)c3cccc(Cl)c3)c(-c3ccccc3)nn2C)cc1`, for which the growth inhibition was 12.1% and the inhibition is 35.8% (inactive).

On to `CCOC(=O)CSc1nncc2ccc(OC)c(OC)c12`, for which the inhibition is 50.1% (active).

Take `C/C(=N\NS(=O)(=O)c1ccc(Br)cc1)c1cccs1`: the growth inhibition amounted to 2.78% and the inhibition is 11% (inactive).

Turning to `COc1ccc(CN(CC(=O)NC2CCCC2)C(=O)CCC(=O)Nc2cc(C)on2)cc1`, the growth inhibition came out at -15.6% and the inhibition is -35.1% (inactive).

Consider `Cc1ccc(C(=O)N/N=C/c2sc(=O)n(Cc3cccc(C(=O)O)c3)c2Cl)cc1`, for which the growth inhibition was found to be -9.52% and the inhibition is 18.2% (inactive).

Take `Cc1cc(=O)oc(C)c1C(=O)Nc1cnc2ccccc2c1`: the growth inhibition is -3.7% and the inhibition was 17.1% (inactive).

For the compound `COC(=O)C1=C(C)NC(=O)NC1/C=C/c1ccccc1` (configuration not stated), the growth inhibition is -4.55% and the inhibition is 22.3% (inactive).

Consider `Cc1sc2nc(SCC(N)=O)n(C)c(=O)c2c1C`, for which the growth inhibition was found to be 6.45% and the inhibition was 20.9% (inactive).
